Experiments:
[1] = Antioxidant scavenging activity against AAPH-induced peroxyl radical assessed as trolox equivalent per uM of compound by ORAC-fluorescein assay; format: physicochemical
Summary of the method: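 Peroxyl radicals generated by AAPH (12 mM final) at 37 °C in 75 mM phosphate buffer pH 7.4. Sample (0.5–10 µM) was preincubated 15 min with fluorescein (300 nM final), then AAPH added. Fluorescence (ex 485/em 535 nm) read every 60 s for 90 min. Net AUC vs blank was calibrated against Trolox (1–8 µM final). Each run fourfold, at least four independent runs.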

Acetylcholinesterase = Acetylcholinesterase (Electrophorus electricus, UniProt O42275); assay: Inhibition of electric eel AChE type 6S by Ellman's assay
[2] = Selectivity ratio of IC50 for electric eel AChE to IC50 for equine serum BuChE
Butyrylcholinesterase = Butyrylcholinesterase (Equus caballus, UniProt Q9N1N9); assay: Inhibition of equine serum BuChE by Ellman's assay
Summary of the method: (§1)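 Ellman photometric assay with electric eel AChE (type VI-S) or equine serum BChE (enzyme solution 2.5 U/mL) in phosphate buffer, pH 8.0. Enzyme and inhibitor stand together for 5 min, then DTNB is added. The reaction starts with acetylthiocholine (AChE) or butyrylthiocholine (BChE), and A412 is read 2.5 min later at 25 °C. At least five concentrations (highest 10^-4 M final) are run in triplicate. Percent activity versus the no-inhibitor reference is plotted against log concentration; each value is the mean of ≥3 independent runs.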

[3] = Cytotoxicity against mouse brain N11 cells from by MTT assay; format: cell-based
Summary of the method: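 N11 microglia (embryonic mouse brain, retrovirus-immortalized) were kept in DMEM with 10% heat-inactivated FCS and 2 mM glutamine. Cells were seeded at 5×10³/well and grown 24 h, then exposed 24 h to compound or solvent in phenol-red-free medium with 1% FCS.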

[4] = target: Acetylcholinesterase (Electrophorus electricus) (UniProt O42275); assay: Inhibition of electric eel AChE at 10 uM by Ellman's assay; summary of the method: as §1
Chain of Acetylcholinesterase (Electrophorus electricus) (O42275 24-633 limits assumed): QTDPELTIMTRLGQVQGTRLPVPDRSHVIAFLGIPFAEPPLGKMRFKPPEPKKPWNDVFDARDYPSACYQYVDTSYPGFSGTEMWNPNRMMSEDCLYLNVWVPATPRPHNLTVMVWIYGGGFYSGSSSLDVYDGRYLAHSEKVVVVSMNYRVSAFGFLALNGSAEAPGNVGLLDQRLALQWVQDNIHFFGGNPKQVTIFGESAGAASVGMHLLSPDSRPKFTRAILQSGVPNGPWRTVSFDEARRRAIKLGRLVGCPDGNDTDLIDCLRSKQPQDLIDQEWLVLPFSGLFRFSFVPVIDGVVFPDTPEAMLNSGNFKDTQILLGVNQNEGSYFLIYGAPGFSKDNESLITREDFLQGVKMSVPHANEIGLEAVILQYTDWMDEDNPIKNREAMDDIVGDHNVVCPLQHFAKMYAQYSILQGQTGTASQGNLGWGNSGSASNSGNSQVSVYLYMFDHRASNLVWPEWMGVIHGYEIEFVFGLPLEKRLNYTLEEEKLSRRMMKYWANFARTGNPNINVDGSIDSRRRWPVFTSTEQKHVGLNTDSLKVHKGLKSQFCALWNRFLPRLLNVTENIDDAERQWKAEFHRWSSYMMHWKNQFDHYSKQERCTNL

Chain of Butyrylcholinesterase (Q9N1N9 whole entry): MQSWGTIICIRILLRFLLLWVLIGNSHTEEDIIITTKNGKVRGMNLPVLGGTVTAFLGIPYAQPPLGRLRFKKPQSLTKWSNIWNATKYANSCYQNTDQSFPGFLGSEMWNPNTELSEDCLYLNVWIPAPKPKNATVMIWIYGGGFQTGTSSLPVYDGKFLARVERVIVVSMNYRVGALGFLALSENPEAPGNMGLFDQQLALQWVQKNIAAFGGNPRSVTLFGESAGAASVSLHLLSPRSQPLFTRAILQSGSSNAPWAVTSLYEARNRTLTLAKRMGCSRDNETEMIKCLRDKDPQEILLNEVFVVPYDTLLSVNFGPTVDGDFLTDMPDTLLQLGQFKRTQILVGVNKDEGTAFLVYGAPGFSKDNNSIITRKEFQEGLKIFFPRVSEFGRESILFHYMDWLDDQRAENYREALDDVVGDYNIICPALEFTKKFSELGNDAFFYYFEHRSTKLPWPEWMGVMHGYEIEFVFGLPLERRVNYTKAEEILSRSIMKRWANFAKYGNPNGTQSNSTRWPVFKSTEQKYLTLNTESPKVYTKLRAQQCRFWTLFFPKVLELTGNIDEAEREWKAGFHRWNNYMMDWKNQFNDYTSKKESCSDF
Chain of Acetylcholinesterase (O42275 whole entry): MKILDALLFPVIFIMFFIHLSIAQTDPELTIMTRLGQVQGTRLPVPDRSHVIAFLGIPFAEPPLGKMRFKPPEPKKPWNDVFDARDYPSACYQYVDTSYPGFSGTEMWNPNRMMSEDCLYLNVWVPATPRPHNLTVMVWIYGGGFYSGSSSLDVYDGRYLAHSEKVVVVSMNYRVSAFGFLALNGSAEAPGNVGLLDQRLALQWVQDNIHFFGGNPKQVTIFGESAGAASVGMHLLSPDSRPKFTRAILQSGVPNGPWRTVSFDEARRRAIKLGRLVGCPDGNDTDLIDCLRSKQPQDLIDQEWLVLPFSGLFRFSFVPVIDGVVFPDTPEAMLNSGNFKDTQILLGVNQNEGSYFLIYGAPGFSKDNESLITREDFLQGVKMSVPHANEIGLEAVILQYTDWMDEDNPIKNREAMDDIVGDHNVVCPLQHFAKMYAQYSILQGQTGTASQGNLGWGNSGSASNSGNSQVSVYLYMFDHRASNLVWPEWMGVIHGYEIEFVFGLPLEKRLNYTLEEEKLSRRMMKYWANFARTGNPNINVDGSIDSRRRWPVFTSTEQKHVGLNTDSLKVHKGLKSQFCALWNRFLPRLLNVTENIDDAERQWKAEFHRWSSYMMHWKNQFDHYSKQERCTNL

| Structure (SMILES) | Activity [1] | IC50 (Acetylcholinesterase) | Ratio IC50 [2] | IC50 (Butyrylcholinesterase) | IC50 [3] | inhibition [4] |
| --- | --- | --- | --- | --- | --- | --- |
| O=C(O)CCCCC1CCSS1 (stereo not drawn) [LIPOIC ACID, ALPHA] | 0.6 |  |  |  |  |  |
| NCCCCCCCC/N=c1/c2ccccc2nc2n1CCCCCC2 | 0.1 | 3400 nM | 73.9 | 46 nM | 3740 nM |  |
| O=C(CCCCC1CCSS1)NCCCCCCC/N=c1/c2ccc(Cl)cc2nc2n1CCC2 (stereo unspecified) |  | 1940 nM | 134 | 14 nM |  |  |
| O=C(CCCCC1CCSS1)NCCCCCCCC/N=c1/c2ccccc2nc2n1CCCCCC2 (stereo unspecified) | 0.4 |  | > 5000 | 23 nM | 6540 nM | < 10% |
| NCCCC/N=c1/c2ccc(Cl)cc2nc2n1CCC2 |  | 480 nM | 0.7 | 720 nM |  |  |
| O=C(CCCCC1CCSS1)NCCC/N=c1/c2ccc(Cl)cc2nc2n1CCC2 (stereo unspecified) | 0.8 | 2840 nM | 1.1 | 2580 nM | 7510 nM |  |
| N=c1c2ccccc2nc2n1CCC2 |  |  | 1.8 |  |  |  |
| CCCC/N=c1/c2ccc(Cl)cc2nc2n1CCC2 |  |  | 1.7 |  |  |  |
| NCCCCCC/N=c1/c2ccc(Cl)cc2nc2n1CCC2 | 0.2 | 1490 nM | 3.9 | 380 nM | 6010 nM |  |
| O=C(CCCCC1CCSS1)NCCCC/N=c1/c2ccc(Cl)cc2nc2n1CCC2 (stereo unspecified) |  | 4580 nM | 27.1 | 170 nM |  |  |
| Clc1ccc2/c(=N/CCCCCCCC/N=c3/c4ccc(Cl)cc4nc4n3CCC4)n3c(nc2c1)CCC3 |  | 50 nM |  | 45 nM |  |  |
| O=C(CCCCC1CCSS1)NCCCCC/N=c1/c2ccc(Cl)cc2nc2n1CCC2 (stereo unspecified) |  | 4380 nM | 83 | 53 nM |  |  |
| NCCCCC/N=c1/c2ccc(Cl)cc2nc2n1CCC2 |  | 170 nM | 0.9 | 190 nM |  |  |
| NCCC/N=c1/c2ccc(Cl)cc2nc2n1CCC2 |  | 19000 nM | 1.9 | 10200 nM |  |  |
| NCCCCCCCC/N=c1/c2ccc(Cl)cc2nc2n1CCC2 | 0.1 | 130 nM | 10.7 | 12 nM | 6270 nM |  |
| O=C(CCCCC1CCSS1)NCCCCCC/N=c1/c2ccc(Cl)cc2nc2n1CCC2 (stereo unspecified) |  | 740 nM | 28.8 | 26 nM |  |  |
| c1ccc(C/N=c2/c3ccccc3nc3n2CCCCCCC3)cc1 |  | > 500000 nM |  | 1100 nM |  |  |
| NCCCCCCC/N=c1/c2ccc(Cl)cc2nc2n1CCC2 |  | 4060 nM | 5.7 | 710 nM |  |  |
| O=C(CCCCC1CCSS1)NCCCCCCCC/N=c1/c2ccc(Cl)cc2nc2n1CCC2 (stereo unspecified) | 0.5 | 468 nM | 82 | 5.7 nM | 10200 nM |  |

From ChEMBL document CHEMBL1149888 (Bioorg Med Chem, 2008)
